Key:
Cannabinoid receptor 2 = Cannabinoid receptor 2 (Mus musculus, UniProt P47936); test: Displacement of [3H]CP-55940 from CB2 receptor in mouse spleen membrane; assay type: cell membranes
Outline: (§1)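 CB2 sites are measured with membranes prepared from frozen mouse spleen. Binding is competition against tritiated CP-55,940, run in 96-well filter format, and IC50 values are taken from displacement. Filters are washed in buffer containing 0.5% BSA and counted by scintillation. Ki is the mean of three independent experiments, each run in duplicate.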

Cannabinoid receptor 1 = Cannabinoid receptor 1 (Rattus norvegicus, UniProt P20272); test: Displacement of [3H]CP-55940 from CB1 receptor in rat brain synaptosomal membrane; assay type: cell membranes
Cannabinoid receptor 1, sequence (P20272 whole entry): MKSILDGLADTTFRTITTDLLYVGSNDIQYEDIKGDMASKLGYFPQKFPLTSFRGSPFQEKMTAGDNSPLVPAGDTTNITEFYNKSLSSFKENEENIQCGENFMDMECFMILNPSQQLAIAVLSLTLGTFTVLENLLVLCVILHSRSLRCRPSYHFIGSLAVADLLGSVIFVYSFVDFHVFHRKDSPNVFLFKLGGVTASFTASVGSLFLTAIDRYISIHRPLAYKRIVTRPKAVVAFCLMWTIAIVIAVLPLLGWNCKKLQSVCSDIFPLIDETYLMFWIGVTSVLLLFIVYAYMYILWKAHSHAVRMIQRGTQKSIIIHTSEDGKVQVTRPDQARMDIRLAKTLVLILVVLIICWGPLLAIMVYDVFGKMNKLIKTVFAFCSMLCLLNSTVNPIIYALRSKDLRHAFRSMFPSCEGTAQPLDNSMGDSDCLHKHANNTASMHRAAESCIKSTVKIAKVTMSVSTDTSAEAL
Outline: as §1, with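 “Rat forebrain synaptosomal” for “CB2 sites are measured with”, “brains serve as CB1 source.” for “mouse spleen.”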

[1] = Selectivity for mouse CB2 receptor over rat CB1 receptor

Cannabinoid receptor 2, sequence (P47936 whole entry): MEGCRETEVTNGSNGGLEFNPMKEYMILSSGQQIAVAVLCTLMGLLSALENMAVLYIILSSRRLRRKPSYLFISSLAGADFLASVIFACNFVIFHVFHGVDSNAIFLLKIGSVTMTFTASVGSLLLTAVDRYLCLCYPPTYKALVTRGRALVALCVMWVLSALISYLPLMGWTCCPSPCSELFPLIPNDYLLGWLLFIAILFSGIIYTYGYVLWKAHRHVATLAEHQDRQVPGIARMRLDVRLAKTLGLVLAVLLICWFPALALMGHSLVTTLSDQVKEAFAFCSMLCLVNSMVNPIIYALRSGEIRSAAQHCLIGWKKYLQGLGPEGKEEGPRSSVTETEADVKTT

Row | SMILES | Ki (Cannabinoid receptor 2) | Ki (Cannabinoid receptor 1) | Selectivity ratio [1]
1 | CCCCCCC1(c2cc(O)c3c(c2)OC(C)(C)[C@@H]2CC=C(C)C[C@@H]32)CCC1 | 11.5 nM | 1.5 nM | 8
2 | CCCC/C=C\C1(c2cc(O)c3c(c2)OC(C)(C)[C@@H]2CC=C(C)C[C@@H]32)CC1 | 1.7 nM | 1.5 nM | –
3 | CCCCCCCc1cc(O)c2c(c1)OC(C)(C)[C@@H]1CC=C(C)C[C@@H]21 | 20.8 nM | 8.8 nM | –
4 | CCCCCCCC1(c2cc(O)c3c(c2)OC(C)(C)[C@@H]2CC=C(C)C[C@@H]32)CCC1 | 52.3 nM | 2.7 nM | 20
5 | CCCCCCC1(c2cc(O)c3c(c2)OC(C)(C)[C@@H]2CC=C(C)C[C@@H]32)CCCCC1 | 23.5 nM | 18.4 nM | –
6 | CCCC/C=C\C1(c2cc(O)c3c(c2)OC(C)(C)[C@@H]2CC=C(C)C[C@@H]32)CCC1 | 1.2 nM | 0.93 nM | –
7 | CCCCCCCC1(c2cc(O)c3c(c2)OC(C)(C)[C@@H]2CC=C(C)C[C@@H]32)CCCC1 | 45.5 nM | 9.9 nM | –
8 | CCCC/C=C\C1(c2cc(O)c3c(c2)OC(C)(C)[C@@H]2CC=C(C)C[C@@H]32)CCCC1 (relative stereo) | 1.8 nM | 0.72 nM | –
9 | CCCCCCCC1(c2cc(O)c3c(c2)OC(C)(C)[C@@H]2CC=C(C)C[C@@H]32)CC1 (relative stereo) | 4.2 nM | 0.48 nM | –
10 | CCCC/C=C\C1(c2cc(O)c3c(c2)OC(C)(C)[C@@H]2CC=C(C)C[C@@H]32)CCCCC1 | 4.9 nM | 3.9 nM | –
11 | CCCCCCCC1(c2cc(O)c3c(c2)OC(C)(C)[C@@H]2CC=C(C)C[C@@H]32)CCCCC1 | 143 nM | 13.6 nM | –

Source: ChEMBL document CHEMBL1148743, “C1'-cycloalkyl side chain pharmacophore in tetrahydrocannabinols” (J Med Chem, 2007)
